One assay has as its system CDK7. The conditions noted are these: cited from earlier work.
The subject of assay [1] is advanced/metastatic solid tumors. The experiment in a line: Antitumor activity. It is filed as in vivo, human. The gist of the method: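 Adults (≥18 y) with relapsed or refractory solid tumours and no standard therapy, ECOG 0–1, take the test compound as capsules orally once daily for 7 consecutive days in 2-week cycles (S1). Patients stay on study until progression, refusal or unacceptable toxicity. Disease is assessed by RECIST every 8 weeks and at study discontinuation.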

For a further assay, the system named is CDK2. The settings on record: cited from earlier work.

For `CNC(=O)c1nn(C)c2c1C(C)(C)Cc1cnc(Nc3ccc(N4CCN(C)CC4)cc3)nc1-2` [PHA-848125AC, N,1,4,4-tetramethyl-8-{[4-(4-methylpiperazin-1-yl)phenyl]amino}-4,5-dihydro-1H-pyrazolo [4,3-h]quinazoline-3-carboxamide], the “inhibitory activity towards CDK7” value in the assay on CDK7 is given as “inhibitory activity”. The duration of stabilization in assay [1] (CRC patient, 150 mg/day, S1) is 55.6 weeks; in assay [1] (NSCLC patient, 200 mg/day, S1), 24.6 weeks; in assay [1] (carcinoid patient, 180 mg/day, S2) it was 29.1 weeks; in assay [1] (pancreatic adenocarcinoma patient, 180 mg/day, S2) it was 39.3 weeks. Besides, in assay [1] (S1), the objective response entry is recorded as “No objective response”. The entries for the “patients discontinued for lack of efficacy” value in assay [1] (S1 N=22) and in assay [1] (S2 N=15) were 81.8% and 86.7%, respectively. Besides, in the assay on CDK2, the “inhibitory activity towards CDK2” value is reported as “inhibitory activity”.

(Values after article PMC3561458 (Investigational new drugs, 2011).)
